Screening results from PubChem BioAssay.
Lmaj promast – Leishmania major promastigote growth inhibition | Leishmania major promastigotes, resazurin fluorescence viability | inhibition, % at 10 µM | 9% of 200,000 active; in the data active means inhibition above about 50%;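 further: promastigotes grown with compound for 44 hours at 28 °C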
ROMK primary – human ROMK K+ channel modulation, primary screen. P48048. Tet-inducible ROMK, thallium flux fluorescence; actives lie on both sides. B-score at 10 µM. 2% of 130,000 active. AID 1918;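 active means signal ratio slope over the read window, or its plate-corrected B-score, at least 3 SD from the plate mean, either direction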;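 further: B-score of the F/F0 ratio slope over 7 to 12 s after thallium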
Diaphorase act – activates diaphorase or chemically reduces, flagging diaphorase assay artifacts; activation factor at 20 µM; Diaphorase/resazurin coupled assay, resorufin fluorescence, 16 min; active compounds read high; 1 = vehicle wells, 0 = NADH-free wells; 0.005% of 190,000 active;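 active means diaphorase activity raised at least twofold by the compound at 20 µM; inactive means activation factor below 2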
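Material: purified diaphorase enzyme from Clostridium kluyveri / Medium: HEPES pH 7.4 buffer with MgCl2 and Tween 20 / Schedule: enzyme reaction of 16 min at room temperature / Measured by: resorufin fluorescence, excitation 544 nm, emission 590 nm / Evaluation: rise in resorufin formation, marking diaphorase activation or chemical reduction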
WT yeast gro inh – growth inhibition of WT yeast, mitochondrial fusion screen. mitochondrial fusion phenotypic screen, WT strain. inhibition, % at 10 µM. 2.1% of 190,000 active. AID 1362; in the data active means inhibition above about 58%; tested in S. cerevisiae
Diaph inh CS – diaphorase inhibition or chemical oxidation counter-screen; diaphorase resazurin-to-resorufin fluorescence, NADH, 16 min; bacterial (C. kluyveri) enzyme, not human; inhibition, % at 20 µM; 0.69% of 190,000 active;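 active means primary screen inhibition at 20 µM above a set limit, cut at about 50% in these data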;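 further: plate controls were DMSO with full reaction for no effect and wells lacking NADH for full effect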
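Assay system – diaphorase enzyme from Clostridium kluyveri · Amount – diaphorase 0.14 U/mL (working solution) · Times – reaction incubation of 16 min at room temperature · Controls – No-NADH positive control and DMSO neutral control · Signal – resorufin fluorescence 544/590 nm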
KCC2 mod – KCC2 (human) Cl- transport modulation; KCC2 cells, thallium flux FluoZin-2 fluorescence; B-score of Tl+ flux slope (higher = more flux/activation; lower = inhibition) at 10 µM; AID 1456; Q9H2X9; 2.2% of 190,000 active;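 active means thallium flux slope and its plate-corrected score both differing from the plate sample mean at a set confidence after two filtering rounds, in either direction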;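 further: slope of fluorescence scaled to starting intensity during 10 to 20 s after thallium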
Target sequence (Q9H2X9 whole entry, looked up): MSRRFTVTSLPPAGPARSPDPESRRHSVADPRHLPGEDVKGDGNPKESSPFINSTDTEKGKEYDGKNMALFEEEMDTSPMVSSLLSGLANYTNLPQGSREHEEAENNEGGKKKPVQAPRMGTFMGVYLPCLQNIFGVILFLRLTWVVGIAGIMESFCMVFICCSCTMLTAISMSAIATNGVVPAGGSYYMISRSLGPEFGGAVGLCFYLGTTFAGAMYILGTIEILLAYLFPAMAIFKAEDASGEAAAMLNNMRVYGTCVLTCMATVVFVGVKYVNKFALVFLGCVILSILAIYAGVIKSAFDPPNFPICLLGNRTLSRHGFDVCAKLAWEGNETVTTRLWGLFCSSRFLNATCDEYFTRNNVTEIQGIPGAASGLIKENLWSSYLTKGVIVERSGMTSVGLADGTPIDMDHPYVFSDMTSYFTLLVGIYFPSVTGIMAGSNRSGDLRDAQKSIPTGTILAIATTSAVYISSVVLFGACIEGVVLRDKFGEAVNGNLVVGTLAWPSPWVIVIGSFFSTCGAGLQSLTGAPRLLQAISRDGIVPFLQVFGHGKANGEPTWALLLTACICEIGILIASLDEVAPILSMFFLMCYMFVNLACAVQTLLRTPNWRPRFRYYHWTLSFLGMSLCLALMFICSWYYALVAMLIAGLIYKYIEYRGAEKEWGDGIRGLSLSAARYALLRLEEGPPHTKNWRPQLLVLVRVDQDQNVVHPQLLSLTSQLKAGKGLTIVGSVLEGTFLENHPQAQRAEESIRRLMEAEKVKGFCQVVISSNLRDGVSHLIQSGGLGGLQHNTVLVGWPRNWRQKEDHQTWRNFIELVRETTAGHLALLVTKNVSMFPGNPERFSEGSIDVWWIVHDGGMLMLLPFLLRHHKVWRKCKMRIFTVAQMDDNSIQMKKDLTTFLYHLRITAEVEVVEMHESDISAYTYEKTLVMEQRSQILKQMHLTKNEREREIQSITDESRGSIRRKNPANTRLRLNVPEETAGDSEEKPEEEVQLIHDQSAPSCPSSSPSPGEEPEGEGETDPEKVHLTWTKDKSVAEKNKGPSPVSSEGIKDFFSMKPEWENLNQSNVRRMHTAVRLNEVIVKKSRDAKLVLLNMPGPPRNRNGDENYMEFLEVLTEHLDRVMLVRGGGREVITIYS
* marks the source's active call; other numbers are inactive results; / = no result shown. The list is not random: actives were taken first. Their share in the collection is about 12%.

SMILES | Lmaj promast | ROMK primary | Diaphorase act | WT yeast gro inh | Diaph inh CS | KCC2 mod
COc1cccc(NC(=O)Cn2c(=O)oc3cc(S(=O)(=O)N4CCCC4)ccc32)c1 | / | 0.87 | / | / | / | 0.34
Cc1ccc(S(=O)(=O)Nc2ccc3oc(=O)sc3c2)c(C)c1 | -5 | / | 0.8 | 61* | 15 | 1.2
CCOC(=O)C1CCN(C(=S)NC2CC3C=CC2C3)CC1 (stereo not given) | / | / | / | / | / | 0.89
COc1ccc(CCNC(=O)C2CCN(S(=O)(=O)c3cc(OC)ccc3OC)CC2)cc1 | 26 | -0.24 | 0.8 | -16 | 16 | /
CN(C(=O)CCl)C1CCCc2ccccc21 (stereo not given) | 86* | -1.5 | 1 | -15 | 2 | -0.79
CCCOc1ccccc1N/C(N)=N/c1nc(C)cc(C)n1 | 90* | -0.19 | 1 | -5 | -4 | 0.22
CCN(CCO)Cc1csc2ccc(Br)cc12 | 99* | 0.1 | 1.1 | -19 | -13 | 0.32
CCc1cc(=O)oc2cc(OCC(N)=O)c(Cl)cc12 | 2 | -0.98 | 0.8 | 2 | 19 | /
N#Cc1ccccc1NC(=O)CSC1=Nc2ccccc2C2CC=NN12 (stereo not given) | 17 | -0.027 | 0.8 | 19 | 21 | 0.9
COc1ccc2ccc3c(c2c1)N=CC1(O3)N(C)c2ccccc2C1(C)C (stereo not given) | 24 | 0.69 | 0.5 | 78* | 45 | -0.75
O=C(CCl)Nc1ccccc1C(=O)NCc1ccccc1 | 42 | 0.0012 | 0.9 | -5 | 9 | 0.15
OCCCNC(=S)Nc1ccc2nc(-c3ccccn3)c(-c3ccccn3)nc2c1 | -3 | / | 0.3 | 29 | 68* | /
N#Cc1sc2nc(N3CCCCC3)c3c(c2c1N)CCCC3 | 18 | 0.36 | 0.7 | 73* | 26 | -0.099
Cc1c(C(=O)NCCSCc2c(F)cccc2Cl)cnn1-c1ccc(F)cc1 | / | / | / | / | / | -2.5
CS(=O)(=O)C1=NSC2=NC(=O)/C(=C\c3cccn3-c3ccc(Cl)cc3)C(=N)N21 | 44 | 0.22 | 0.5 | 15 | 51* | -2.6
O=C(Nc1nc2nccc(-c3ccccc3)n2n1)C(Cl)(Cl)Cl | 53* | 0.82 | 0.7 | -8 | 32 | -1.6
COc1ccc(OC)c(NC(=S)N(CCc2c(C)[nH]c3ccc(C)cc23)Cc2cccs2)c1 | 84* | 0.59 | 0.9 | 18 | 13 | -0.57
CC(C)[C@@H]1CC[C@@H](C)c2c(-c3ccccc3)n[nH]c21 | 18 | 0.58 | 0.8 | 62* | 16 | 1.1
O=C1CC(N2CCN(c3ncccn3)CC2)C(=O)N1CCc1ccccc1 (stereo not given) | -4 | -0.016 | 0.9 | -10 | 9 | -0.42
COC(=O)c1ccc(Nc2nnc(-c3ccc(C)c(S(=O)(=O)NCC4CCCO4)c3)c3ccccc23)cc1 (stereo not given) | 92* | / | 0.8 | -1 | 18 | -0.44
Cc1ccc(Nc2c([N+](=O)[O-])cc(C(=O)N3CC(=O)Nc4ccccc43)cc2[N+](=O)[O-])c(C)c1 | 88* | / | 0.8 | -1 | 21 | /
CCc1ccc(-c2cc(C(=O)N/N=C/c3ccccn3)[nH]n2)cc1 | 74* | -0.37 | 0.9 | -11 | 6 | 0.048
COc1cc(OC)c(S(=O)(=O)Nc2ccccc2N2CCOCC2)cc1NC(C)=O | 2 | -0.032 | 0.8 | -10 | 19 | -0.76
Cc1sc(NC(=O)C2C3CCC(C3)C2C(=O)O)c(C(N)=O)c1-c1ccc(C(C)(C)C)cc1 (stereo not given) | 57* | -0.21 | 1 | 14 | 5 | -3.7
CN1CCN(c2ccccc2NS(=O)(=O)c2ccc3c(c2)CCN3C(=O)C2CCC2)CC1 | 29 | / | / | / | / | 2.2
SMILES | Lmaj promast | ROMK primary | Diaphorase act | WT yeast gro inh | Diaph inh CS | KCC2 mod
CC(C)CC(OC(=O)c1ccco1)C(=O)NC1CCCCC1 (stereo not given) | -2 | / | 1 | 18 | 3 | 2.5
CC1=CC2=NC(=O)/C(=C\c3cccn3CCOc3cc(C)ccc3C)C(=N)N2O1 | 53* | 0.67 | 1 | 33 | 0 | -0.79
CCOc1ccccc1OCCN1CCC(Cc2ccccc2)CC1 | 99* | -2.8 | 0.8 | 9 | 18 | 0.93
O=C(CSc1c2c(nc3ccc(Cl)cc13)CCCC2)NCCCN1CCOCC1 | 27 | -0.43 | 1 | 0 | -2 | -0.92
CC1(C)CC(n2c(NCCO)nc3c(c2=O)C2(CCCC2)Cc2ccccc2-3)CCO1 (stereo not given) | 100* | -2.7 | 0.7 | 20 | 30 | 0.79
Nc1nonc1C(=O)N/N=C/c1cc(Br)ccc1O | 99* | -0.72 | 0.8 | 28 | 24 | -1.1
COc1ccc(C(=O)Nc2ccccc2C(=O)NCCN2CCOCC2)cc1 | -5 | -0.022 | 1 | 9 | 0 | 0.054
CC(=O)c1c(C)n(-c2ccccc2)c2ccc(OCC(N)=O)cc12 | -4 | / | 0.9 | -19 | 12 | /
COc1ccccc1/C=C/C(=O)N1CCOCC1 | -1 | / | 0.9 | 7 | 6 | -1.4
CCCc1nc([N+](=O)[O-])c(S(=O)(=O)c2ccccc2)n1CC(C)C | 95* | 0.68 | 1 | 1 | 0 | /
COc1ccc(/C=N/NC(N)=S)cc1OC(=O)c1ccccc1 | 79* | / | 0.9 | 34 | 13 | -1.5
CCN(CC)c1ccc(C2C(C(C)=O)C(=O)CC(C)(O)C2C(C)=O)cc1 (stereo not given) | 0 | 0.00052 | / | / | / | 0.00032
COc1ccc(OCC#CCNC(C)(C)C)cc1 | 92* | 0.54 | 1 | 5 | 0 | 2
O=C(NC12CC3CC(CC(C3)C1)C2)N1CCN(C2CCCCC2)CC1 | 85* | -0.73 | 0.9 | -4 | 11 | 1.1
Cc1ccc(-n2c(O)cnc2Nc2nc(C)cc(C)n2)cc1 | -2 | 0.31 | 1 | 18 | 5 | 0.35
O=C(CCCN1CCC(O)(c2ccc(Cl)cc2)CC1)c1ccc(F)cc1 | 97* | / | 1 | 45 | 2 | -0.67
OCC1CCCN(Cc2cn(Cc3ccccc3)nc2-c2cc3ccccc3o2)C1 (stereo not given) | 50 | -1.9 | 0.9 | 2 | 8 | 0.38
Cc1cc(N2CCOCC2)ccc1/C=C1\SC(=O)N(C(C)C)C1=O | 5 | -1.3 | 0.9 | -11 | 10 | 1.2
O=C(N/N=C/c1ccco1)c1ccccc1OCc1ccccc1Cl | 69* | -2.1 | 0.7 | -4 | 26 | -0.33
S=C(Nc1ccc2cn[nH]c2c1)Nc1ccccc1Cl | 10 | -0.61 | 1 | -11 | 2 | -0.12
COc1ccccc1NC(=S)NCc1cccnc1 | 68* | / | 1 | -7 | -3 | -0.16
O=C(CN1CCN(c2ncccn2)CC1)Nc1ccccc1-n1cccc1 | -1 | / | 1.1 | 10 | -7 | /
CCN(CC)CCn1c(=S)[nH]c2cc(C(=O)N3CC=C(c4ccccc4)CC3)ccc2c1=O | 20 | -1.2 | 0.7 | 5 | 25 | -1.2
O=C(Nc1ccc2c(c1)CCC2)c1ccc(F)c(S(=O)(=O)N2CCOCC2)c1 | 78* | -1.9 | 0.8 | 6 | 22 | -1.2
CC1CCN(CCC(=O)Nc2ccc3c(c2)CCC3)CC1 | 84* | / | 0.8 | 15 | 18 | -0.54
